Source: ChEMBL document CHEMBL4706590, “Design and characterization of cereblon-mediated androgen receptor proteolysis-targeting chimeras” (Eur J Med Chem, 2020)

test system: VCaP; assay: Antiproliferative activity against human VCaP cells assessed as reduction in cell viability after 6 days by CellTiter-Glo assay; assay type: functional; conditions: 144 h, time 6 day
Outline: (§1)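 LNCaP seeded at 1.5 × 10³ and VCaP at 4 × 10³ cells per well in 96-well plates. Cells grown in IMDM with 10% FBS and antibiotic-antimycotic at 37 °C, 5% CO2, with DMSO as vehicle. IC50 from nonlinear regression of log(inhibitor) versus response.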

Compound	CC50 [nM]
CC1(C)[C@H](NC(=O)c2ccc(N3CCN(CCC4CCN(C(=O)C5CCN(c6ccc7nnn(C8CCC(=O)NC8=O)c(=O)c7c6)CC5)CC4)CC3)cc2)C(C)(C)[C@H]1Oc1ccc(C#N)c(Cl)c1 (stereo not given in full)	52
CC1(C)[C@H](NC(=O)c2ccc(N3CCN(C4CC5(CCN(C(=O)COc6ccc7nnn(C8CCC(=O)NC8=O)c(=O)c7c6)CC5)C4)CC3)cc2)C(C)(C)[C@H]1Oc1ccc(C#N)c(Cl)c1 (stereo not given in full)	76
CC1(C)[C@H](NC(=O)c2ccc(N3CCN(CCOC4CCN(C(=O)CNc5ccc6nnn(C7CCC(=O)NC7=O)c(=O)c6c5)CC4)CC3)cc2)C(C)(C)[C@H]1Oc1ccc(C#N)c(Cl)c1 (stereo not given in full)	57
CC1(C)[C@H](NC(=O)c2ccc(N3CCN(CCC4CCN(C(=O)COc5ccc6nnn(C7CCC(=O)NC7=O)c(=O)c6c5)CC4)CC3)cc2)C(C)(C)[C@H]1Oc1ccc(C#N)c(Cl)c1 (stereo not given in full)	46
CC1(C)[C@H](NC(=O)c2ccc(N3CCN(CCC4CCN(C(=O)CNc5ccc6nnn(C7CCC(=O)NC7=O)c(=O)c6c5)CC4)CC3)cc2)C(C)(C)[C@H]1Oc1ccc(C#N)c(Cl)c1 (stereo not given in full)	107
CC1(C)[C@H](NC(=O)c2ccc(N3CCN(C4CC5(CCN(C(=O)C6CN(c7ccc8nnn(C9CCC(=O)NC9=O)c(=O)c8c7)C6)CC5)C4)CC3)cc2)C(C)(C)[C@H]1Oc1ccc(C#N)c(Cl)c1 (stereo not given in full)	135

target: T1, Protein cereblon/Androgen receptor (Homo sapiens, UniProt P10275+Q96SW2); assay: Protac activity at CRBN/AR in human LNCaP cells assessed as AR degradation at 10 uM by Western blotting analysis relative to control; assay type: cell-based; conditions: not given
Outline: (§2)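 LNCaP (IMDM) or 22RV1 (RPMI 1640) cells with 10% FBS at 37 °C, 5% CO2, treated with DMSO vehicle as control. Cells lysed in RIPA buffer (50 mM Tris-HCl pH 7.5, 150 mM NaCl, 1% Triton X-100, 0.1% SDS, 0.5% deoxycholate, protease inhibitors). Protein quantified by Bradford assay. Immunoblotted for AR with tubulin as loading control, HRP chemiluminescence detection.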

T1 sequence (P10275 whole entry, looked up): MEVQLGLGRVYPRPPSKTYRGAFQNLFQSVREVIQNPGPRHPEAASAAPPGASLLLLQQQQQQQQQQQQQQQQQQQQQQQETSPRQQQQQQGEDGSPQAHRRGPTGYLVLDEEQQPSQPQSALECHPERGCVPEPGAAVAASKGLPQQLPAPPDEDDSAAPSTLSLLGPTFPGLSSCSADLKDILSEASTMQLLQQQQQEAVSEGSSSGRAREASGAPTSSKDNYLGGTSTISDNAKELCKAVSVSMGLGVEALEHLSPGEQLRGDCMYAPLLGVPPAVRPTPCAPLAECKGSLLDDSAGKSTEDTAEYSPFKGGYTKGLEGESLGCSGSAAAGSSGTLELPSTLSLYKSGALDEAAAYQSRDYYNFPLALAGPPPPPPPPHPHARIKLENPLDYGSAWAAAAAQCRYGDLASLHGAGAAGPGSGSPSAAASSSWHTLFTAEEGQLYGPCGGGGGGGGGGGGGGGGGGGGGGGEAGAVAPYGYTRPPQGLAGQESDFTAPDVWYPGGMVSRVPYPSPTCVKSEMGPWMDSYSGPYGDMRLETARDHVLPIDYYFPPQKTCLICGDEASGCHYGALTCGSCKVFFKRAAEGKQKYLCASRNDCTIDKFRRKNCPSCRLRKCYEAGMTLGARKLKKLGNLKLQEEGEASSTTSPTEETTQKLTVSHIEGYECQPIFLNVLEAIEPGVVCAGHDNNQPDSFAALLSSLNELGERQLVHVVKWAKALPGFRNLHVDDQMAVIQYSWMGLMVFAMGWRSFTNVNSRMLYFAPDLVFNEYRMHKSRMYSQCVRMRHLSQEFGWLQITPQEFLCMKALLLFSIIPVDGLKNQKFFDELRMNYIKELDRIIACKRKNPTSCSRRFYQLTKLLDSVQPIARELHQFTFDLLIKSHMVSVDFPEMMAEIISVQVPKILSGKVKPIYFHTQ
T1 sequence (Q96SW2 whole entry, looked up): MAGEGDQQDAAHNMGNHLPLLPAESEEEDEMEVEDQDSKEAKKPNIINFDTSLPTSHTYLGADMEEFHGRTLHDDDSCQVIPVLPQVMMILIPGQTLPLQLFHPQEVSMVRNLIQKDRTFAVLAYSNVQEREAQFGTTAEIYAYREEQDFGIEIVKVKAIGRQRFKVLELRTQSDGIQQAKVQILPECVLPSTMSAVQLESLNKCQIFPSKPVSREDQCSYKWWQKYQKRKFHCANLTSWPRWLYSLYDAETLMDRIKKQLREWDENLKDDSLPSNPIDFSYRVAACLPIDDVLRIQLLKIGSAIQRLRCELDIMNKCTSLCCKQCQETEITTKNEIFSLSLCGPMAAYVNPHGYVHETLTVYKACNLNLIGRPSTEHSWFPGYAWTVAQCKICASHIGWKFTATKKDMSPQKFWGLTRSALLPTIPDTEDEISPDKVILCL

Compound	Activity [%]
CC1(C)[C@H](NC(=O)c2ccc(N3CCN(CCC4CCN(C(=O)C5CCN(c6ccc7nnn(C8CCC(=O)NC8=O)c(=O)c7c6)CC5)CC4)CC3)cc2)C(C)(C)[C@H]1Oc1ccc(C#N)c(Cl)c1 (stereo not given in full)	99
CC1(C)[C@H](NC(=O)c2ccc(N3CCN(C4CC5(CCN(C(=O)COc6ccc7nnn(C8CCC(=O)NC8=O)c(=O)c7c6)CC5)C4)CC3)cc2)C(C)(C)[C@H]1Oc1ccc(C#N)c(Cl)c1 (stereo not given in full)	79
CC1(C)[C@H](NC(=O)c2ccc(N3CCN(CCOC4CCN(C(=O)CNc5ccc6nnn(C7CCC(=O)NC7=O)c(=O)c6c5)CC4)CC3)cc2)C(C)(C)[C@H]1Oc1ccc(C#N)c(Cl)c1 (stereo not given in full)	88
CC1(C)[C@H](NC(=O)c2ccc(N3CCN(CCC4CCN(C(=O)COc5ccc6nnn(C7CCC(=O)NC7=O)c(=O)c6c5)CC4)CC3)cc2)C(C)(C)[C@H]1Oc1ccc(C#N)c(Cl)c1 (stereo not given in full)	82
CC1(C)[C@H](NC(=O)c2ccc(N3CCN(CCC4CCN(C(=O)CNc5ccc6nnn(C7CCC(=O)NC7=O)c(=O)c6c5)CC4)CC3)cc2)C(C)(C)[C@H]1Oc1ccc(C#N)c(Cl)c1 (stereo not given in full)	83
CC1(C)[C@H](NC(=O)c2ccc(N3CCN(C4CC5(CCN(C(=O)C6CN(c7ccc8nnn(C9CCC(=O)NC9=O)c(=O)c8c7)C6)CC5)C4)CC3)cc2)C(C)(C)[C@H]1Oc1ccc(C#N)c(Cl)c1 (stereo not given in full)	0

test system: LNCaP; assay: Antiproliferative activity against human LNCaP cells assessed as reduction in cell viability after 6 days by CellTiter-Glo assay; assay type: functional; conditions: 144 h, time 6 day; outline: as §1

Compound	CC50 [nM]
CC1(C)[C@H](NC(=O)c2ccc(N3CCN(CCC4CCN(C(=O)C5CCN(c6ccc7nnn(C8CCC(=O)NC8=O)c(=O)c7c6)CC5)CC4)CC3)cc2)C(C)(C)[C@H]1Oc1ccc(C#N)c(Cl)c1 (stereo not given in full)	316
CC1(C)[C@H](NC(=O)c2ccc(N3CCN(C4CC5(CCN(C(=O)COc6ccc7nnn(C8CCC(=O)NC8=O)c(=O)c7c6)CC5)C4)CC3)cc2)C(C)(C)[C@H]1Oc1ccc(C#N)c(Cl)c1 (stereo not given in full)	196
CC1(C)[C@H](NC(=O)c2ccc(N3CCN(CCOC4CCN(C(=O)CNc5ccc6nnn(C7CCC(=O)NC7=O)c(=O)c6c5)CC4)CC3)cc2)C(C)(C)[C@H]1Oc1ccc(C#N)c(Cl)c1 (stereo not given in full)	852
CC1(C)[C@H](NC(=O)c2ccc(N3CCN(CCC4CCN(C(=O)COc5ccc6nnn(C7CCC(=O)NC7=O)c(=O)c6c5)CC4)CC3)cc2)C(C)(C)[C@H]1Oc1ccc(C#N)c(Cl)c1 (stereo not given in full)	3180
CC1(C)[C@H](NC(=O)c2ccc(N3CCN(CCC4CCN(C(=O)CNc5ccc6nnn(C7CCC(=O)NC7=O)c(=O)c6c5)CC4)CC3)cc2)C(C)(C)[C@H]1Oc1ccc(C#N)c(Cl)c1 (stereo not given in full)	1090
CC1(C)[C@H](NC(=O)c2ccc(N3CCN(C4CC5(CCN(C(=O)C6CN(c7ccc8nnn(C9CCC(=O)NC9=O)c(=O)c8c7)C6)CC5)C4)CC3)cc2)C(C)(C)[C@H]1Oc1ccc(C#N)c(Cl)c1 (stereo not given in full)	312

test system: not listed separately; assay: Metabolic stability in mouse liver microsomes assessed as compound remaining at 1 uM after 30 mins in presence of NADPH-regenerating system; assay type: ADME, Microsome; conditions: read-out: Stabilty
Outline: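 Mouse liver microsomes at 0.5 mg protein/mL in 100 mM PBS, pH 7.4. Reaction started with NADPH-regenerating solution (1.3 mM NADP+, 3.3 mM glucose-6-phosphate, 0.4 U/mL G6PDH, 3.3 mM MgCl2). Incubated 30 min at 37 °C, stopped with ice-cold acetonitrile, centrifuged. Percent remaining reported as mean ± SD, n = 3.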

Compound	remaining at 0.5 h, 1 µM [%]
CC1(C)[C@H](NC(=O)c2ccc(N3CCN(CCC4CCN(C(=O)C5CCN(c6ccc7nnn(C8CCC(=O)NC8=O)c(=O)c7c6)CC5)CC4)CC3)cc2)C(C)(C)[C@H]1Oc1ccc(C#N)c(Cl)c1 (stereo not given in full)	93.7
CC1(C)[C@H](NC(=O)c2ccc(N3CCN(C4CC5(CCN(C(=O)COc6ccc7nnn(C8CCC(=O)NC8=O)c(=O)c7c6)CC5)C4)CC3)cc2)C(C)(C)[C@H]1Oc1ccc(C#N)c(Cl)c1 (stereo not given in full)	62.8
CC1(C)[C@H](NC(=O)c2ccc(N3CCN(CCOC4CCN(C(=O)CNc5ccc6nnn(C7CCC(=O)NC7=O)c(=O)c6c5)CC4)CC3)cc2)C(C)(C)[C@H]1Oc1ccc(C#N)c(Cl)c1 (stereo not given in full)	31.2
CC1(C)[C@H](NC(=O)c2ccc(N3CCN(CCC4CCN(C(=O)COc5ccc6nnn(C7CCC(=O)NC7=O)c(=O)c6c5)CC4)CC3)cc2)C(C)(C)[C@H]1Oc1ccc(C#N)c(Cl)c1 (stereo not given in full)	2.98
CC1(C)[C@H](NC(=O)c2ccc(N3CCN(CCC4CCN(C(=O)CNc5ccc6nnn(C7CCC(=O)NC7=O)c(=O)c6c5)CC4)CC3)cc2)C(C)(C)[C@H]1Oc1ccc(C#N)c(Cl)c1 (stereo not given in full)	0.56

target: T1, Protein cereblon/Androgen receptor; assay: Protac activity at CRBN/AR in human LNCaP cells assessed as AR degradation at 1 uM by Western blotting analysis relative to control; assay type: cell-based; conditions: not given; outline: as §2

Compound	Activity [%]
CC1(C)[C@H](NC(=O)c2ccc(N3CCN(CCC4CCN(C(=O)C5CCN(c6ccc7nnn(C8CCC(=O)NC8=O)c(=O)c7c6)CC5)CC4)CC3)cc2)C(C)(C)[C@H]1Oc1ccc(C#N)c(Cl)c1 (stereo not given in full)	93
CC1(C)[C@H](NC(=O)c2ccc(N3CCN(C4CC5(CCN(C(=O)COc6ccc7nnn(C8CCC(=O)NC8=O)c(=O)c7c6)CC5)C4)CC3)cc2)C(C)(C)[C@H]1Oc1ccc(C#N)c(Cl)c1 (stereo not given in full)	77
CC1(C)[C@H](NC(=O)c2ccc(N3CCN(CCOC4CCN(C(=O)CNc5ccc6nnn(C7CCC(=O)NC7=O)c(=O)c6c5)CC4)CC3)cc2)C(C)(C)[C@H]1Oc1ccc(C#N)c(Cl)c1 (stereo not given in full)	95
CC1(C)[C@H](NC(=O)c2ccc(N3CCN(CCC4CCN(C(=O)COc5ccc6nnn(C7CCC(=O)NC7=O)c(=O)c6c5)CC4)CC3)cc2)C(C)(C)[C@H]1Oc1ccc(C#N)c(Cl)c1 (stereo not given in full)	50
CC1(C)[C@H](NC(=O)c2ccc(N3CCN(CCC4CCN(C(=O)CNc5ccc6nnn(C7CCC(=O)NC7=O)c(=O)c6c5)CC4)CC3)cc2)C(C)(C)[C@H]1Oc1ccc(C#N)c(Cl)c1 (stereo not given in full)	87
CC1(C)[C@H](NC(=O)c2ccc(N3CCN(C4CC5(CCN(C(=O)C6CN(c7ccc8nnn(C9CCC(=O)NC9=O)c(=O)c8c7)C6)CC5)C4)CC3)cc2)C(C)(C)[C@H]1Oc1ccc(C#N)c(Cl)c1 (stereo not given in full)	79

target: T1, Protein cereblon/Androgen receptor; assay: Protac activity at CRBN/AR in human LNCaP cells assessed as AR degradation at 0.1 uM by western blotting analysis relative to control; assay type: cell-based; conditions: not given; outline: as §2

Compound	Activity [%]
CC1(C)[C@H](NC(=O)c2ccc(N3CCN(CCC4CCN(C(=O)C5CCN(c6ccc7nnn(C8CCC(=O)NC8=O)c(=O)c7c6)CC5)CC4)CC3)cc2)C(C)(C)[C@H]1Oc1ccc(C#N)c(Cl)c1 (stereo not given in full)	77
CC1(C)[C@H](NC(=O)c2ccc(N3CCN(C4CC5(CCN(C(=O)COc6ccc7nnn(C8CCC(=O)NC8=O)c(=O)c7c6)CC5)C4)CC3)cc2)C(C)(C)[C@H]1Oc1ccc(C#N)c(Cl)c1 (stereo not given in full)	60
CC1(C)[C@H](NC(=O)c2ccc(N3CCN(CCOC4CCN(C(=O)CNc5ccc6nnn(C7CCC(=O)NC7=O)c(=O)c6c5)CC4)CC3)cc2)C(C)(C)[C@H]1Oc1ccc(C#N)c(Cl)c1 (stereo not given in full)	77
CC1(C)[C@H](NC(=O)c2ccc(N3CCN(CCC4CCN(C(=O)COc5ccc6nnn(C7CCC(=O)NC7=O)c(=O)c6c5)CC4)CC3)cc2)C(C)(C)[C@H]1Oc1ccc(C#N)c(Cl)c1 (stereo not given in full)	0
CC1(C)[C@H](NC(=O)c2ccc(N3CCN(CCC4CCN(C(=O)CNc5ccc6nnn(C7CCC(=O)NC7=O)c(=O)c6c5)CC4)CC3)cc2)C(C)(C)[C@H]1Oc1ccc(C#N)c(Cl)c1 (stereo not given in full)	7
CC1(C)[C@H](NC(=O)c2ccc(N3CCN(C4CC5(CCN(C(=O)C6CN(c7ccc8nnn(C9CCC(=O)NC9=O)c(=O)c8c7)C6)CC5)C4)CC3)cc2)C(C)(C)[C@H]1Oc1ccc(C#N)c(Cl)c1 (stereo not given in full)	0
